The values below come from paper PMC2216779 (The Journal of General Physiology, 1993).

For assay [1], the target named is T1, chloride transport in human red blood cells; capnophorin (band 3 or AE1) (Homo sapiens, UniProt P02730).
T1 sequence (P02730 1-911): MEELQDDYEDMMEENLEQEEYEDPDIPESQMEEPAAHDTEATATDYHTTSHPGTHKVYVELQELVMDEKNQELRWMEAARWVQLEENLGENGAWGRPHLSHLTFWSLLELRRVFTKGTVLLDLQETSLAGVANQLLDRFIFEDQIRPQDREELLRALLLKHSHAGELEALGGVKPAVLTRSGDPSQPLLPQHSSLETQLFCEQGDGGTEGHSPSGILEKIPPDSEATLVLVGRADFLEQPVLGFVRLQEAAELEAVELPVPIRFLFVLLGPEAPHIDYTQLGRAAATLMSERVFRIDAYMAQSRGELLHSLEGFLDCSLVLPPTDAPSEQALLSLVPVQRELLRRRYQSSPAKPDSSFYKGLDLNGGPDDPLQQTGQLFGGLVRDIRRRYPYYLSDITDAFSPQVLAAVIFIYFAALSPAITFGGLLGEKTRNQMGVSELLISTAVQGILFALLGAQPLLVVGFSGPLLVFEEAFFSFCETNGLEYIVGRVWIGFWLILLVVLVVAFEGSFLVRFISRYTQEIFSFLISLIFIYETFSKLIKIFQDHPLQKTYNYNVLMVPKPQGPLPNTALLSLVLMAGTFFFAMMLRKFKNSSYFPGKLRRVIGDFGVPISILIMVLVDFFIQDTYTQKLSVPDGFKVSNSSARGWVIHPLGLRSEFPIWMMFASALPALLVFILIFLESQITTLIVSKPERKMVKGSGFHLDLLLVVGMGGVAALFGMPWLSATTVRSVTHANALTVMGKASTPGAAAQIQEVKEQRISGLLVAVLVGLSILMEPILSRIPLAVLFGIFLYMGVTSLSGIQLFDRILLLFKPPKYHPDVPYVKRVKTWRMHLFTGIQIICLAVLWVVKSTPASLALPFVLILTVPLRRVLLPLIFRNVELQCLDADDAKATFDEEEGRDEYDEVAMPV
Kind of assay: 36Cl- efflux. In kind it is cell-based. Particulars: 38C. The method in brief:
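Fresh heparinized human blood washed four times in medium A (150 mM KCl, 0.5–2 mM KH2PO4, pH 7.2), buffy coat removed. Covalent labelling: ~50% hematocrit, 50 µM DIDS, 38°C, 45 min, then washes in medium A. Cells loaded with 3.7–18.5 kBq 36Cl per ml suspension and packed. Tracer efflux measured at 38°C, pH 7.2, by Millipore-Swinnex filtration or continuous flow tube. Rate constant taken from extracellular radioactivity over time, corrected for trapped isotope.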

The test system of assay [2] is residual chloride transport in DIDS-C human red blood cells. As to the kind of experiment: 36Cl- efflux in DIDS-C cells. Type of assay: cell-based.
The test system of assay [3] is chloride conductance of the human red cell membrane. As to the kind of experiment: Conductance studies of net. Type of assay: cell-based. To be noted: 16 µM DIDS; calculated from Bennekou and Stampe (1988) data.
For assay [4] the test system is unchanged. Particulars: ref Bennekou and Stampe (1988); cited from earlier work.
Assay [5] deals with band 3 protein, DIDS binding site. To be noted: cited from earlier work.
Assay [6] has as its target human erythrocyte anion transporter. To be noted: read-out: Dissociation constant of DNDS binding, ref Frohlich (1982), cited from earlier work.

pKd: −log10 of the molar value. “And” between values parts separate entries of the source, which are not always exact repeats. Identical values can stand only once. Like-named read-outs stand apart in the source and are kept apart here.

Take `O=S(=O)(O)c1cc(N=C=S)ccc1C=Cc1ccc(N=C=S)cc1S(=O)(=O)O` [DIDS, 4,4'-diisothiocyanostilbene-2,2'-disulfonic acid]: in assay [1] (50 µM DIDS, 45 min, n = 10), the “Chloride efflux after DIDS binding procedure performed once” value was 96.3 [SD-+ 8.1] pmol cm-2 s-1 and the “Chloride efflux after DIDS binding procedure performed twice” value was 94.1 [SD ~ 11.0] pmol cm-2 s-1. Also, the “Irreversible inhibition of chloride transport by maximum covalent DIDS binding” value in assay [1] (DIDS-C cells vs control cells, pH 7.2) is listed as 99.8%. Besides, the “Chloride self-exchange flux in DIDS-C cells” value in assay [1] (covalently bound DIDS, pH 7.2, n = 30) is 106 pmol cm-2 s-1 and 106 (SD + 17) pmol cm-2 s-1. Further, the “Half-time for chloride tracer efflux in DIDS-C cells” value in assay [1] (found experimentally) is 29 s. Also, the “Chloride flux in DIDS-CR cells” value in assay [2] (covalent DIDS + 50 µM DIDS in flux medium, 38C, pH 7.2, n = 15) was 0.60 [SD -- 0,16] pmol cm-2 s-1. Further, in assay [3], the “Reduction of conductive component of chloride efflux” value is 96.4% and the “Reduction of conductive component of chloride efflux, fold” value is 28 times. Also, in assay [4], the “Inhibition of conductive flow of chloride” value was ~ 100%. Further, the “Half-time for irreversible DIDS binding” value in assay [5] (0C, ref Janas et al., 1989) was ~ 3 h. Also, the “Time constant 1/k of irreversible DIDS binding” value in assay [5] (38C, ref Janas et al., 1989) is on record as 2.2 rain.
For `O=[N+]([O-])c1ccc(C=Cc2ccc([N+](=O)[O-])cc2S(=O)(=O)O)c(S(=O)(=O)O)c1` [DNDS, 4,4'-dinitrostilbene-2,2'-disulfonate], the pKd in assay [6] (0C) was 7.08; in assay [6] (10C), 7.07; in assay [6] (20C) it was 7.05.
As to `O=S(=O)(O)c1cc(N=C=S)ccc1CCc1ccc(N=C=S)cc1S(=O)(=O)O` [H2DIDS, 4,4'-diisothiocyano-dihydrostilbene-2,2'-disulfonic acid], the “Rate of binding to the DIDS binding site relative to DIDS” value in assay [5] (0C, ref Shami, Rothstein, and Knauf, 1978) is “binds much faster than DIDS”.
On to `CC(C)[C@@H]1NC(=O)[C@H](C)OC(=O)[C@@H](C(C)C)NC(=O)[C@@H](C(C)C)OC(=O)[C@H](C(C)C)NC(=O)[C@H](C)OC(=O)[C@@H](C(C)C)NC(=O)[C@@H](C(C)C)OC(=O)[C@H](C(C)C)NC(=O)[C@H](C)OC(=O)[C@@H](C(C)C)NC(=O)[C@@H](C(C)C)OC1=O` [valinomycin], for which, in assay [2] (valinomycin 1 µM, extracellular chloride < 1 mM), the “Effect on initial 36Cl influx rate” value is given as “no detectable effect”.
